The EternaBench riboswitch data

Tested on: MS2 coat protein
Experiment: apparent Kd, MS2 coat protein; higher = weaker binding; RNA-MaP array; FMN 200 µM where present
Method in brief: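 Stalled E. coli RNA polymerase transcribed each design on Illumina sequencing-chip clusters. The clusters were titrated with SNAP-549-labelled MS2 coat protein, starting at 0.7 or 1.5 nM and doubling up to 3 µM, first without ligand and then with constant ligand, in 100 mM Tris-HCl pH 7.5, 80 mM KCl, 4 mM MgCl2, BSA, DTT, yeast tRNA and Tween-20. Green signal was normalised to red-channel RNA signal and to the control-cluster median Fmax. The apparent Kd is the median of filtered binding-curve fits made for each cluster.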

[1] = designed as: OFF switch for flavin mononucleotide, no ligand
[2] = ligand present: flavin mononucleotide, designed as: OFF switch for flavin mononucleotide
[3] = designed as: ON switch for flavin mononucleotide, no ligand
[4] = ligand present: flavin mononucleotide, designed as: ON switch for flavin mononucleotide

| Sequence | apparent Kd [1] | apparent Kd [2] | apparent Kd [3] | apparent Kd [4] |
| --- | --- | --- | --- | --- |
| AUUAUGUAAGGAUAUCUUACAUGUGACUUCGGUCACUGUUCAGAGAAGGUACAUGAGGAUCACCCAUGUAGAAC | 17.9 nM | 18.4 nM | – | – |
| AUAAUUAUAUAUUUGGCAAGAAUCAGAAGGCGUUACAUGAGGAUCACCCAUGUUUUGUAUAGUAACGAGGAUAUGAUAUGGAAA | 16.3 nM | 12.7 nM | – | – |
| GGCUCGCAGCUAGGAUAUGGGCGGUCACAUGAGGAUCACCCAUGUCAACAUCAAAACCAGAUUAACCAGAAGGAGCUGCGGGUU | – | – | 33.5 nM | 739 nM |
| UCAUAACAUGAGGAUCACCCAUGUCAGGAUAUGAUACUAUGUACUUCGGUACAUAGUAUCAGAAGGGACAUACU | 96.8 nM | 153 nM | – | – |
| CUACCUUAUGAGAAGGCGAUCAUGAAACAUGAUCGAGGAUAUCAUGUAAACAUGAGGAUCACCCAUGUAUGGGUAUUAUGGUAC | – | – | 98.5 nM | 27.3 nM |
| GUACAUGAGCAGAAGGGCAUUUAAUUAGAUUUUUAUGUUGAUCAGAAAUGCAGGAUAUGUUAAACAUGAGGAUCACCCAUGUAC | – | – | 218 nM | 24.1 nM |
| UGUUGUAUUACAGGAUAUCUAUUAUUGUUAUUUAGAGAAGGGUAUUCACAUGAGGAUCACCCAUGUAUAUACGAGGAAGUUGUG | – | – | 54.7 nM | 55.3 nM |
| UGGUACAUCGGAGGAUAUCGUGUGUAAACAUGAGGAUCACCCAUGUCGUACGAGAGUACGGAGAUCGAGAAGGCCGAUGUACCU | – | – | 16.4 nM | 15.1 nM |
| UACAACUUCGUAGGAUAUGUAUAUAAUUUCUACAUGAGGAUCACCCAUGUUAGCAUUUUUUAUUGACAGAAGGACGUAAUCUAA | – | – | 7.55 nM | 5.89 nM |
| UAUAUAUAGGCAGGAUAUACAUGUAUAUAUAAUAUAUUAUAUAAUAUAACAUGAGGAUCACCCAUGUAGAAGGGCCAUAAUAUA | 58.4 nM | 83.7 nM | – | – |
| AGGUGACAUGAGGAUCACCCAUGUAAGGAUAUACGGUUAGUGGAGAGUUGGAAGAGAGGUAGAAGGUACGGAGC | 288 nM | 137 nM | – | – |
| UUAUGAGAGCAGGAUAUCUUAUUUUUUUUUUAAAGAGAAGGGCUCACAUGAGGAUCACCCAUGUGGUCCUAGAU | 42.8 nM | 75.6 nM | – | – |
| AACGUGUGAGGAUAUUAGUUGUACGUCAAUAGACGUAUAAGUGAGAAGGCACAUGAGGAUCACCCAUGUUCCUG | 23.9 nM | 195 nM | – | – |
| GACCGCGAGGAAGGAUAUGGAGCCUUAUUGGCUCCAGAAGGUCCAUAAAGGACAUGAGGAUCACCCAUGUGGUGAGAAGCGGUC | – | – | 2070 nM | 179 nM |
| GGUGUGGCAUGAGGAUAUGGUCAGCUUUGCUGACCAGAAGGCAUGUCAAUAGACAUGAGGAUCACCCAUGUAGUUAACACACCA | – | – | 557 nM | 42.4 nM |
| GCUGCAUAGGCAGGAUAUGCAAUAAUUCGGAUAAAAUAUAACGAAUUAACAUGAGGAUCACCCAUGUAGAAGGGCCUGUGCAGU | 5.95 nM | 5.72 nM | – | – |
| GAGGCACAUGAGGAUCACCCAUGUGGGUAGAACAUAGGAUAUCACCAACAAAUUACCCGGUGAGAAGGAUGAUGCC | – | – | 234 nM | 57.4 nM |
| AGCAUGUAAGGAUAUGCAAGUGGUACGGAUAGUACCAGAAAGCAGAAGGUACAUGAGGAUCACCCAUGUGCUCC | 28.2 nM | 55.2 nM | – | – |
| CCCGGCGUGACGCUACACCGAGAGCAGGAUAUUCCGCCGUGAUCUACAUGAGGAUCACCCAUGUGGAAGAAGGGCUACACAAAA | 8.94 nM | 37.5 nM | – | – |
| AAUGUCAGAAAGGAUAUGUAACUUGUAACUGUGACAGAAGGUUCGACAUGAGGAUCACCCAUGUUGAUCCAGGU | 14.1 nM | 26.4 nM | – | – |
| UUAUAUAGUGUGAGGAUAUGCUGGUCCUUGGAUCAGCAGAAGGCACAUGAGGAUCACCCAUGUAGUUAAUUAUA | 32 nM | 122 nM | – | – |
| CCUCGACAUGAGGAUCACCCAUGUCAGGAUAUUGUGUUUCGGGUUUUUUACCUUUAGGCAAGAAGGGAUGUGUG | 15.8 nM | 22.4 nM | – | – |
| ACAUGAGGAUCACCCAUGUUCACAUAGGAUAUUGAUUAUAUUGGUUAUAGAAUAGUUAUAAUGCUCAAGAAGGAUGCCAGUUGU | – | – | 11 nM | 8.94 nM |
